Measurements as given in ChEMBL document CHEMBL1127851, “Synthesis and biological properties of 5-o-carboranyl-1-(2-deoxy-2-fluoro-beta-D-arabinofuranosyl)uracil” (J Med Chem, 1994).

Key:
Vero = assay: Antiviral activity against HSV-1 strain F in Vero cells on day 2; assay type: functional, cell-based; details: Chlorocebus sabaeus, 48 h
Summary of the method: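 Plaque reduction assay in Vero cells infected with HSV-1 strain F. […], diluted from 40 mM DMSO stocks. EC50 by Chou–Talalay median-effect analysis of the concentration-response curve. Replicate assays.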

PBMC [1] = assay: Cytotoxic concentration against PBM cells was determined on day 6; assay type: functional, cell-based; details: Homo sapiens, 144 h
Summary of the method: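 Cytotoxicity in human PBM, CEM and Vero cells, compounds diluted from 40 mM DMSO stocks. IC50 from the concentration-response curve by Chou–Talalay median-effect method. Replicate assays, variability under 15%.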

PBMC [2] = assay: Antiviral activity against HIV-1 strain LAI in PBM cells on day 6; assay type: functional, cell-based; details: Homo sapiens, 144 h
Summary of the method: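 HIV-1 (strain […] per footnote) in human PBM cells, acutely infected. Compounds from 40 mM DMSO stocks, diluted to test concentrations. EC50 from concentration-response curve by Chou–Talalay median-effect method. Replicate assays, variability under 15%.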

[3] = Compound was tested for inhibitory activity against erythroid (BFU-E) progenitor cells; assay type: functional, Homo sapiens
Summary of the method: (§1)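 Human bone marrow aspirated from healthy donors and heparinized. Mononuclear cells isolated on Ficoll-Hypaque, washed twice in HBSS; viability >98% by trypan blue. Bilayer soft agar or methyl cellulose culture at 0.1–100 μM. After 14 days at 37 °C in 5% CO2, colonies of ≥50 cells counted; % of control. Three donors, each in triplicate.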

CFU-GM = assay: Compound was tested for inhibitory activity against human myeloid cells (CFU-GM); assay type: functional, cell-based; summary of the method: as §1
Mus musculus [4] = assay: Percentage of weight gained or lost in 4th week in normal swiss mice at a dose of 30 mg/kg/day; assay type: functional
Summary of the method: (§2)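 Female Swiss mice, 6 weeks old, 5 per group. Given 30 mg/kg/day ip in sterile DMSO (0.1 mL) once daily for 6 days. DMSO and water controls. Weighed twice weekly for 28 days. Survival recorded at week 4.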

Mus musculus [5] = assay: Percentage of weight gained or lost in 1 week in normal swiss mice at a dose of 30 mg/kg/day; assay type: functional; summary of the method: as §2
Mus musculus [6] = organism: Mus musculus; assay: Number of animals survived when the compound was tested at a dose of 30 mgkg/day in 5 Swiss mice; assay type: functional; summary of the method: as §2
Mus musculus [7] = assay: Percentage of weight gained or lost in 3rd week in normal swiss mice at a dose of 30 mg/kg/day; assay type: functional; summary of the method: as §2
Mus musculus [8] = assay: Percentage of weight gained or lost in 2nd week in normal swiss mice at a dose of 30 mg/kg/day; assay type: functional; summary of the method: as §2

IC50 [3] [nM]	IC50 (CFU-GM) [nM]	Structure (SMILES)	EC50 (Vero) [nM]	IC50 (PBMC [1]) [nM]	EC50 (PBMC [2]) [nM]	Weight gain or loss (Mus musculus [4]) [%]	Weight gain or loss (Mus musculus [5]) [%]	No. of animals survived (Mus musculus [6])	Weight gain or loss (Mus musculus [7]) [%]	Weight gain or loss (Mus musculus [8]) [%]
600	1500	Cc1cn([C@H]2C[C@H](N=[N+]=[N-])[C@@H](CO)O2)c(=O)[nH]c1=O [ZIDOVUDINE]	> 50000	> 100000	4	–	–	–	–	–
–	–	C[S+](C)[O-] [DIMETHYL SULFOXIDE]	–	–	–	10	-0.9	5	6.3	3
